ChEMBL document CHEMBL4024800, “α-Amino-β-carboxymuconate-ε-semialdehyde Decarboxylase (ACMSD) Inhibitors as Novel Modulators of De Novo Nicotinamide Adenine Dinucleotide (NAD+) Biosynthesis” (J Med Chem, 2018)
≈ marks a conversion by molar mass, not a printed value. Calls of active or inactive are those of the source. The calls are words filed in the database; no cut-off is given here.

Legend:
[1] = target: Cytochrome P450 2C19 (Homo sapiens, UniProt P33261); test: Inhibition of recombinant human CYP2C19 expressed in baculosomes expression system using fluorogenic-BOMCC as substrate by fluorescent homogeneous assay; assay type: ADME
Chain of Cytochrome P450 2C19 (P33261 whole entry): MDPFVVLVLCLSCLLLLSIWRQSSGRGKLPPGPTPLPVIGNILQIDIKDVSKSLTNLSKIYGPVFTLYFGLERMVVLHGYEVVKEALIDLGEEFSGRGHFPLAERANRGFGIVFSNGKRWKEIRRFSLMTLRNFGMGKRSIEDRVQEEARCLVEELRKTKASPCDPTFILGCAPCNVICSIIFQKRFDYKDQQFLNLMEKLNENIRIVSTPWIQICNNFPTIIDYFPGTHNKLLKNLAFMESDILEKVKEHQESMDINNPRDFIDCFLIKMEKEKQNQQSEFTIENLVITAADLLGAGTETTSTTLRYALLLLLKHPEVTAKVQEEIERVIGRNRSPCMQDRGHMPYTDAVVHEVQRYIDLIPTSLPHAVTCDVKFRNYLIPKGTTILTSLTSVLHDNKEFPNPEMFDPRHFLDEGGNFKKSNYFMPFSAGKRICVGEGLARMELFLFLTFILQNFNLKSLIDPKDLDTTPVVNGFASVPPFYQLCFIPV
In short: (§1)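 Recombinant CYP baculosomes with fluorogenic substrates, at concentrations below their Km; homogeneous fluorescence read-out, run in triplicate. IC50 classes: <1 μM potent, 1–10 μM moderate, >10 μM weak or none.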

[2] = species on record: Homo sapiens; test: Activity at LXR (unknown origin)
In short: (§2)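 Eight-point serial dilutions tested in an in-house AlphaScreen-based nuclear receptor panel; activity derived from nonlinear regression curves.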

[3] = system: Mus musculus; test: In vivo inhibition of ACMSD in CD1 mouse kidney at 5 mg/kg, po after 0.5 to 2 hrs; assay type: functional, organism-based
In short: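 CD1 mice dosed orally at 5 mg/kg in 0.5% (w/v) HPMC in water with 5% (v/v) DMSO; kidneys collected at various times, snap-frozen and ground. Tissue powder homogenised in 50 mM Tris pH 7.5, 0.15 M NaCl with protease inhibitors, spun 38 000g 20 min at 4 °C. Supernatant assayed spectrophotometrically with 30 μM 3-hydroxyanthranilic acid; activity normalised to BCA protein. One-way ANOVA with Dunnett's test.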

[4] = Solubility of compound in PBS buffer at pH 7.4 after 24 hrs by UV/vis-spectroscopic analysis; assay type: physicochemical
In short: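 Compound in PBS pH 7.4 with 1% DMSO mixed, incubated 24 h and vacuum-filtered; filtrate read by UV/vis and relative solubility calculated from summed readings against a standard. Reported in mg/mL.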

[5] = AUClast in mouse liver at 5 mg/kg, po measured up to 8 hrs post dose; assay type: ADME, organism-based; set-up: dose 5 mg/kg, time < 8 hr, route oral
In short: (§3)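 Mice dosed orally at 5 mg/kg in 0.5% (w/v) HPMC in water with 5% (v/v) DMSO; blood, liver and kidney concentrations followed to 8 h. AUC0–8h given in h·ng/mL; parameters reported as means.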

[6] = Clearance in CD1 mouse at 0.5 mg/kg, iv measured up to 24 hrs post dose; assay type: ADME, organism-based; conditions: in vivo
In short: (§4)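 Mice given 0.5 mg/kg IV in saline containing 5% (v/v) DMSO and 20% (v/v) PEG400; blood pharmacokinetic parameters reported as means.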

[7] = target: Cytochrome P450 2D6 (Homo sapiens, UniProt P10635); test: Inhibition of recombinant human CYP2D6 expressed in baculosomes expression system using fluorogenic-BOMCC as substrate by fluorescent homogeneous assay; assay type: ADME; in short: as §1
Chain of Cytochrome P450 2D6 (P10635 whole entry): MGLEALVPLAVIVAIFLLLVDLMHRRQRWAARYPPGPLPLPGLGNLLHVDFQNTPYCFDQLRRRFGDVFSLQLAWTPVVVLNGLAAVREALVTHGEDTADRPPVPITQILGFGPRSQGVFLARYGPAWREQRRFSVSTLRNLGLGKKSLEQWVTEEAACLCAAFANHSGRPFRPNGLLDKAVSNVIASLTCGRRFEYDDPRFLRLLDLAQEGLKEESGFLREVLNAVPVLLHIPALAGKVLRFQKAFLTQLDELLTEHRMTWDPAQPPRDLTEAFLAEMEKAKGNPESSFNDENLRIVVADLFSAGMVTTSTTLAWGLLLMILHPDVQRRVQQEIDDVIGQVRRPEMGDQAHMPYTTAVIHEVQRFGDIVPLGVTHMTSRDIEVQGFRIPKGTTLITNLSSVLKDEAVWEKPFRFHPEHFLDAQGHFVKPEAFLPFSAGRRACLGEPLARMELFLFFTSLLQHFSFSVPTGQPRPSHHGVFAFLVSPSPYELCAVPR

[8] = Cytotoxicity against mouse AML-12 cells assessed as reduction in cell viability after 4 hrs by celltiter-glo assay; assay type: cell-based; conditions: aml-12, 4 h
In short: (§5)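 HepG2 or AML12 cells, 5 × 10^3 per well, exposed to compound for 4 h at 37 °C. Viability read as ATP by CellTiter-Glo luminescence; tamoxifen control.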

[9] = AUClast in CD1 mouse at 0.5 mg/kg, iv measured up to 24 hrs post dose; assay type: ADME, organism-based; set-up: dose 0.5 mg/kg, time < 24 hr, route intravenous; conditions: in vivo; in short: as §4
[10] = AUClast in mouse blood at 5 mg/kg, po measured up to 8 hrs post dose; assay type: ADME, organism-based; set-up: time < 8 hr, dose 5 mg/kg, route oral; in short: as §3
[11] = target: Cytochrome P450 3A4 (Homo sapiens, UniProt P08684); test: Inhibition of recombinant human CYP3A4 expressed in baculosomes expression system using fluorogenic-BOMCC as substrate by fluorescent homogeneous assay; assay type: ADME; in short: as §1
Chain of Cytochrome P450 3A4 (P08684 whole entry): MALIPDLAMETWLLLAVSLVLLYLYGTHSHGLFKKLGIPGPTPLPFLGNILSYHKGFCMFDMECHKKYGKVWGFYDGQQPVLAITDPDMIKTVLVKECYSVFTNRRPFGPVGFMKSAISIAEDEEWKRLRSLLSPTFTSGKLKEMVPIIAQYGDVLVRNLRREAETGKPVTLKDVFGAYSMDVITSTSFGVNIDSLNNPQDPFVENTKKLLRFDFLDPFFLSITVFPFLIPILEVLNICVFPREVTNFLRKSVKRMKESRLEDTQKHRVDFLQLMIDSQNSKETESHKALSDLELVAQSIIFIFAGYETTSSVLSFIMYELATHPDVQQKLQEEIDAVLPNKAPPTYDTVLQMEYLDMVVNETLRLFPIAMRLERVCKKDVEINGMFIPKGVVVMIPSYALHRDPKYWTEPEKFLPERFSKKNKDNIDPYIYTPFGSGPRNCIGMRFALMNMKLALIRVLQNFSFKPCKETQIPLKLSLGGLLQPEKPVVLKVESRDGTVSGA

[12] = system: HepG2; test: Cytotoxicity against human HepG2 cells assessed as reduction in cell viability after 4 hrs by celltiter-glo assay; assay type: cell-based; conditions: hepg2, 4 h; in short: as §5
[13] = target: 2-amino-3-carboxymuconate-6-semialdehyde decarboxylase (Homo sapiens, UniProt Q8TDX5); test: Inhibition of human ACMSD expressed in Pichia pastoris using ACMS as substrate by coupled spectrophotometric assay
Chain of 2-amino-3-carboxymuconate-6-semialdehyde decarboxylase (Q8TDX5 whole entry): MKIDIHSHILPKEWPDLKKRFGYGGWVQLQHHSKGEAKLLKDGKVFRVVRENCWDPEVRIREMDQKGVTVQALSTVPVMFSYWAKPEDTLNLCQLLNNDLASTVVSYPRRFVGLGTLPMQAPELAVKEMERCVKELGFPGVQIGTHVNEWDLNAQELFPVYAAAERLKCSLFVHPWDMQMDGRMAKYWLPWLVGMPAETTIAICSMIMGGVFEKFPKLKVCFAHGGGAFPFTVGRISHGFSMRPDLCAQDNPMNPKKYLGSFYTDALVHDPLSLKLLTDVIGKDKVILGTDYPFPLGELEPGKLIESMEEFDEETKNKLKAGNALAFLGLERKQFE
In short: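 Recombinant enzyme purified from Pichia pastoris; ACMS substrate generated in a pre-assay mix from 10 μM 3-hydroxyanthranilic acid by Ralstonia metallidurans 3-hydroxyanthranilate 3,4-dioxygenase, formation monitored at 360 nm. Enzyme and compound then added together; activity from initial rate of absorbance decrease minus a no-enzyme control. Serial dilutions, 1.0% DMSO throughout. IC50 from concentration–response curves, mean ± SD of three independent experiments.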

[14] = target: T1, Bile acid receptor (Homo sapiens) (UniProt Q96RI1); test: Activity at FXR (unknown origin); in short: as §2
T1 sequence (whole entry): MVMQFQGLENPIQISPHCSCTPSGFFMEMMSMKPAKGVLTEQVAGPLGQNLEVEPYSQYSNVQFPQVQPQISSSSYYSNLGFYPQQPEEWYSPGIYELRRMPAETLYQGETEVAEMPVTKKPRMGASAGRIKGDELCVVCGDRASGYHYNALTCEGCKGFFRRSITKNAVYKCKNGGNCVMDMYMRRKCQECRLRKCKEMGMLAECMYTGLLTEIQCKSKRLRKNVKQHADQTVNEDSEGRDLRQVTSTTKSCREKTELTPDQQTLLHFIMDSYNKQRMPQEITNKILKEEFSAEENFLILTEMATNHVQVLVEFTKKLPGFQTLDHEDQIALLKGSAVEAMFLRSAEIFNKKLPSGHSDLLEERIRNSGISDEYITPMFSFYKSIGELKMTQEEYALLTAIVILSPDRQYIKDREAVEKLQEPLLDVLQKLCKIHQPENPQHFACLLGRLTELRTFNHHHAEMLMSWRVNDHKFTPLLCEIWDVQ

[15] = Cmax in CD1 mouse at 5 mg/kg, po measured up to 8 hrs after dose; assay type: ADME, organism-based; set-up: dose 5 mg/kg, route oral; conditions: in vivo; in short: as §3
[16] = target: T2, Vitamin D3 receptor (Homo sapiens) (UniProt P11473); test: Activity at VDR (unknown origin); in short: as §2
T2 sequence (whole entry): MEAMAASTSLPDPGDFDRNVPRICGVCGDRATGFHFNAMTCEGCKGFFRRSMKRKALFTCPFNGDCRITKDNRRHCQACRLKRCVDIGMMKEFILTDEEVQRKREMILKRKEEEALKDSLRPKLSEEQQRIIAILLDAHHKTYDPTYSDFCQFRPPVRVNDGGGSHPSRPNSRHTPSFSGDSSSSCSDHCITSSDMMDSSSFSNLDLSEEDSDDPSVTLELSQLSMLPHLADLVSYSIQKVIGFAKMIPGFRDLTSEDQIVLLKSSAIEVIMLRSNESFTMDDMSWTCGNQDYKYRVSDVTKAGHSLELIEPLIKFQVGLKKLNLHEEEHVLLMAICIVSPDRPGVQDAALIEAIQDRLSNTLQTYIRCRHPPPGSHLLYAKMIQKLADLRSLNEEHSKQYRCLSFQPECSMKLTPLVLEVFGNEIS

[17] = Drug uptake in mouse central nervous system at 5 mg/kg, po; assay type: ADME, organism-based; conditions: in vivo
[18] = system: Mus musculus; test: In vivo inhibition of ACMSD in C57BL/6 mouse assessed as increase in NAD+ levels in liver at 15 and 30 mg/kg/day for 10 days dosed as diet supplement by ion-pair C18- HPLC chromatography; assay type: functional, organism-based
In short: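 Male mice given the compound in the diet for 10 days; vehicle 5% DMSO, 20% PEG. After a 3 h fast, livers snap-frozen and ground; NAD+ extracted by sonication in HClO4, quantified by ion-pair C18 HPLC and normalised to BCA protein. One-way ANOVA with Dunnett's test.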

[19] = Oral bioavailability in CD1 mouse at 5 mg/kg measured up to 8 hrs after dose; assay type: ADME, organism-based; conditions: in vivo; in short: as §3
[20] = Tmax in CD1 mouse at 5 mg/kg, po measured up to 8 hrs post dose; assay type: ADME, organism-based; conditions: in vivo; in short: as §3

- IC50 [1]: > 10 µM
- Activity [2]: inactive
- solubility at 24 h [4]: 800 µg/mL (≈ 2090 µM)
- AUC(0-t) at 8 h [5]: 19200 ng·h/mL
- clearance [6]: 0.78 mL/min/kg
- IC50 [7]: > 10 µM
- AUC(0-t) at 24 h [9]: 10700 ng·h/mL
- AUC(0-t) at 8 h [10]: 12700 ng·h/mL
- IC50 [11]: > 10 µM
- IC50 [13]: 0.013 µM
- Activity [14]: inactive
- Cmax [15]: 2570 ng/mL
- Activity [16]: inactive
- Drug uptake [17]: Not Active
- bioavailability [19]: 12%
- Tmax [20]: 2 h
Compound: N#Cc1c(-c2cccs2)nc(SCc2cccc(CC(=O)O)c2)[nH]c1=O
- inhibition [3]: Active
- Activity [8]: Non-Toxic
- Activity [12]: Non-Toxic
- inhibition [18]: Active
